Measurements taken from ChEMBL document CHEMBL4000155, “Synthesis and Antileukemic Activities of Piperlongumine and HDAC Inhibitor Hybrids against Acute Myeloid Leukemia Cells” (J Med Chem, 2016).
pIC50: −log10 of the molar value. The source made the active and inactive calls. No cut-off for these calls is given here.

How the values were obtained:
MCF-10A = experiment: Cytotoxicity against human MCF10A cells assessed as decrease in cell viability at 0.5 to 5 uM after 24 hrs by MTT assay; type: cell-based
Outline: (§1)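 MCF-10A (DMEM/F12, 5% horse serum, hydrocortisone, cholera toxin, insulin, EGF) and U937 (RPMI 1640, 10% FBS) were exposed to 0.5–5 μM, alone or PL+SAHA 1:1, for 24 h. MTT 0.05 mg/mL, 3 h at 37 °C, DMSO solubilization, A570. Viability given as mean ± SD of four to six independent experiments. DMSO <0.1% vehicle control.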

U-937 [1] = experiment: Induction of apoptosis in p53 null human U937 cells at 2 uM preincubated with NAC for 3 hrs followed by compound addition measured after 24 hrs by annexin V-FITC/PI staining based flow cytometry; type: functional, cell-based
Outline: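 U937 cells preincubated 3 h with 3 mM NAC or vehicle and washed with PBS to remove excess NAC. Then drug alone or with SAHA for 24 h. Apoptosis scored as % Annexin V+ by Annexin V-FITC/PI flow cytometry; vehicle DMSO < 0.1% v/v.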

[2] = Antiproliferative activity against human CMS cells after 72 hrs by MTT assay; type: functional, cell-based
Outline: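 AML cell lines grown in RPMI 1640 with 10% FBS (20% for MOLM-13), 2 mM L-glutamine and penicillin/streptomycin at 37 °C, 5% CO2. Ara-C-resistant HL-60 and CMK sublines came from stepwise cytarabine selection and were kept in 600 nM or 300 nM cytarabine respectively. Cells were treated 72 h. MTT 0.05 mg/mL, 3 h at 37 °C, DMSO solubilization, absorbance at 570 nm. IC50 given ± SEM.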

U-937 [3] = experiment: Induction of cell death in p53 null human U937 cells at 1 to 4 uM after 24 hrs by annexin V-FITC/PI staining based flow cytometry; type: functional
Outline: (§2)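 Human U937 AML cells (p53 null) in RPMI 1640 with 10% FBS, 2 mM L-glutamine, penicillin/streptomycin, 37 °C, 5% CO2. Exposed 24 h to compound alone or with SAHA; vehicle DMSO < 0.1% v/v. Annexin V-FITC/PI staining and flow cytometry, reported as % Annexin V+ cells. Three independent experiments in triplicate; one representative shown. EC50 taken as concentration giving 50% Annexin V+ cells versus vehicle.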

U-937 [4] = experiment: Induction of apoptosis in p53 null human U937 cells at 2 uM after 24 hrs by annexin V-FITC/PI staining based flow cytometry; type: functional; outline: as §2
U-937 [5] = experiment: Induction of DNA damage in p53 null human U937 cells at 2 uM after 20 hrs by SYBR gold staining based alkaline comet assay; type: functional, cell-based
Outline: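 U937 cells treated 20 h with SAHA and PL alone or combined (16 h for hybrids). Alkaline single-cell gel electrophoresis, SYBR Gold staining, microscopy. Median % DNA in tail from 4 replicate gels ± s.e.m.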

U-937 [6] = experiment: Induction of apoptosis in p53 null human U937 cells at 0.25 to 2 uM after 24 hrs by annexin V-FITC/PI staining based flow cytometry; type: functional, cell-based
Outline: (§3)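 Cells treated 24 h, single agents or SAHA+PL at 1:1 (each drug at the stated concentration). Annexin V-FITC/PI kit staining, then flow cytometry, reported as % Annexin V+ cells. Three independent experiments in triplicate, with data from one representative experiment. DMSO <0.1% vehicle control.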

Homo sapiens = organism: Homo sapiens; settings: at 1 µM
U-937 [7] = experiment: Cytotoxicity against p53 null human U937 cells assessed as decrease in cell viability at 0.5 to 5 uM after 24 hrs by MTT assay; type: functional, cell-based; outline: as §1
AML [8] = experiment: Induction of apoptosis in patient derived AML-91 cells after 24 hrs by annexin V-FITC/PI staining based flow cytometry; type: functional, cell-based; settings: Homo sapiens
Outline: (§4)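 Primary AML samples purified by Ficoll-Hypaque density centrifugation and cultured in RPMI 1640 with 20% FBS, ITS and 20% 5637 bladder cancer cell supernatant as a GM-CSF source. Treated 24 h, then Annexin V-FITC/PI flow cytometry as % Annexin V+. Single experiment in triplicate.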

AML [9] = experiment: Induction of apoptosis in patient derived AML cells assessed as PARP-1 cleavage at 0.25 to 2 uM after 24 hrs by Western blot analysis; type: functional, cell-based; settings: Homo sapiens
Outline: (§5)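 Primary AML patient cells, Ficoll-Hypaque purified and grown in RPMI 1640/20% FBS with ITS and 5637 supernatant. Exposed 24 h; whole-cell lysates prepared with protease/phosphatase inhibitors, run on SDS-PAGE, blotted to PVDF and probed for PARP and cleaved caspase-3.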

U-937 [10] = experiment: Induction of apoptosis in p53 null human U937 cells assessed as PARP-1 cleavage at 0.25 to 0.5 uM after 24 hrs by Western blot analysis; type: functional, cell-based
Outline: (§6)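 U937 cells exposed for 24 h. Lysates with protease/phosphatase inhibitors were separated by SDS-PAGE, transferred to PVDF and probed for PARP and cleaved caspase-3, with β-actin as loading control.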

U-937 [11] = experiment: Induction of apoptosis in p53 null human U937 cells at 0.25 to 0.5 uM preincubated with NAC for 3 hrs followed by compound addition measured after 24 hrs by annexin V-FITC/PI staining based flow cytometry; type: functional, cell-based
Outline: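 U937 cells preincubated 3 h with 3 mM NAC or vehicle, washed with PBS, then drug-treated 24 h. Annexin V-FITC/PI staining by flow cytometry, reported as % Annexin V+.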

U-937 [12] = experiment: Induction of apoptosis in p53 null human U937 cells assessed as caspase 3 cleavage at 0.25 to 0.5 uM after 24 hrs by Western blot analysis; type: functional, cell-based; outline: as §6
U-937 [13] = experiment: Induction of apoptosis in p53 null human U937 cells at 1 uM after 24 hrs by annexin V-FITC/PI staining based flow cytometry; type: functional; outline: as §3
U-937 [14] = experiment: Induction of apoptosis in p53 null human U937 cells at 0.25 uM after 24 hrs by annexin V-FITC/PI staining based flow cytometry; type: functional; outline: as §3
AML [15] = experiment: Induction of apoptosis in patient derived AML-92 cells after 24 hrs by annexin V-FITC/PI staining based flow cytometry; type: functional, cell-based; settings: Homo sapiens; outline: as §4
[16] = Chemical stability of the compound in pH 7.4 phosphate buffer at 50 uM incubated up to 4 hrs in absence of GSH by HPLC analysis; type: physicochemical; settings: pH 7.4, 4 h
Outline: (§7)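 Compound at 50 μM incubated with or without 5 mM GSH in phosphate buffer pH 7.4 at 37 °C for up to 4 h. Mixtures analysed by HPLC with water/0.1% formic acid/10% methanol versus 0.1% formic acid in acetonitrile, 0.5 mL/min, 10–80% B gradient over 18 min.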

[17] = Chemical stability of the compound in pH 7.4 phosphate buffer at 50 uM incubated up to 4 hrs in presence of GSH by HPLC analysis; type: physicochemical; settings: pH 7.4, 4 h; outline: as §7
AML [18] = experiment: Induction of apoptosis in patient derived AML cells assessed as caspase 3 cleavage at 0.25 to 2 uM after 24 hrs by Western blot analysis; type: functional, cell-based; settings: Homo sapiens; outline: as §5
U-937 [19] = experiment: Induction of apoptosis in p53 null human U937 cells at 0.5 uM after 24 hrs by annexin V-FITC/PI staining based flow cytometry; type: functional; outline: as §3

SMILES	Activity (MCF-10A)	Activity (U-937 [4])	Activity (U-937 [6])	inhibition (Homo sapiens)	Activity (U-937 [7])	other results
O=C(CCCCCCC(=O)Nc1ccccc1)NO [VORINOSTAT]	Non-Toxic	25%				Activity (U-937 [1]): inactive; pIC50 [2]: 5.99; Activity (U-937 [3]): Active; Activity (U-937 [5]): inactive
COc1cc(/C=C/C(=O)N2CCCCC2=O)cc(OC)c1OCCCCCCC(=O)NO			inactive	Active		
COc1cc(/C=C/C(=O)N2CCC=C(Cl)C2=O)cc(OC)c1OCCCCCCC(=O)NO	Toxic	100%		Active	Active	Activity (AML [8]): Dose-dependent effect; Activity (AML [9]): Active; Activity (U-937 [10]): Active; Activity (U-937 [11]): inactive; Activity (U-937 [12]): Active; Activity (U-937 [13]): 88%; Activity (U-937 [14]): 29.9%; Activity (AML [15]): Dose-dependent effect; Stability [16]: Stable; Stability [17]: Unstable; Activity (AML [18]): Active; Activity (U-937 [19]): 49.2%
COc1cc(/C=C/C(=O)N2CCC(C)=CC2=O)cc(OC)c1OCCCCCCC(=O)NO			inactive	Active		
COc1cc(C(=O)N2CCC=CC2=O)cc(OC)c1OCCCCCCC(=O)NO	Non-Toxic	40%		Active	Active	
COC(=O)CCCCCCOc1c(OC)cc(/C=C/C(=O)N2CCC=CC2=O)cc1OC			inactive	inactive		
COc1cc(C(=O)N2CCC=C(Cl)C2=O)cc(OC)c1OCCCCCCC(=O)NO	Non-Toxic	40%		Active	Active	Stability [17]: Unstable
COC(=O)CCCCCCOc1c(OC)cc(/C=C/C(=O)N2CCC=C(Cl)C2=O)cc1OC				inactive		Activity (U-937 [13]): 29.7%
